# Source: PubChem
# The sample as a whole holds a higher share of hits than the screen did.
# TLR4-MyD88 BLA: blocks binding of human TLR4 to MyD88; O00206+Q99836; HeLa CL3-4 TLR4/MyD88 BLA complementation, FRET ratio; inhibition, % at 8.4 µM; 200,000 compounds, 0.18% hits; in the data active = inhibition above about 25%;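 note: 0% = vehicle and 100% = reference inhibitor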
# XBP1 UPR activ: adaptive UPR (XBP1) activation; CHO-XBP1 luciferase reporter, IRE1-XBP1 UPR activation, luminescence; percent of tunicamycin response, DMSO as zero; activation, % at 20 µM; 330,000 compounds, 0.33% hits;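 active = versus positive control, 20 µM dose yields 30% or more activation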;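 note: 100% = tunicamycin at 10 µg/mL and 0% = DMSO only wells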
#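 Material – CHO cell line with stable XBP1 luciferase reporter · Buffer or medium – F12 plus 10% FBS · Compound – single point, 20 µM final compound, 1% DMSO · Schedule – 16-18 h cell attachment at 37 °C, then 6 h compound exposure · Signal – Steady-Glo luminescence read · Benchmarks – high control tunicamycin 10 µg/mL final, low control DMSO vehicle only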
# TLR9-MyD88 block: inhibitors of human TLR9-MyD88 binding; Q9NR96+Q99836; CHO BLA complementation TLR9-MyD88, CCF4 FRET ratio; inhibition, % at 4.98 µM; 340,000 compounds, 0.21% hits;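 active = inhibition above the mean over all tested compounds plus 3 SD, cut at about 21% in these data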;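 note: 0% = DMSO only wells and 100% = clavulanate BLA inhibitor control wells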
# UPR CHOP act: apoptotic UPR (CHOP) activation; CHO-CHOP luciferase reporter, luminescence; percent of tunicamycin response over DMSO baseline; activation, % at 10 µM; 330,000 compounds, 0.34% hits;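 active = at 10 µM dose, activation of 40% or more, normalized to positive control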;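 note: 100% = tunicamycin at 10 µg/mL and 0% = DMSO alone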
#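 Material: CHO-CHOP cells, stable luciferase reporter of PERK-eIF2a-CHOP signalling; quantity: 500 reporter cells seeded per well; buffer or medium: F12 medium containing 10% fetal bovine serum; compound: one dose, 10 µM in 0.5% DMSO; incubation: 6 h compound treatment, 37 °C; measured by: Steady-Glo luciferase luminescence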
# NOD2 RIPK2 PPI: NOD2-RIPK2 protein interaction inhibition; CHO BLA complementation NOD2-RIPK2, CCF4 ratio; inhibition, % at 4.98 µM; 360,000 compounds, 0.38% hits; in the data active = inhibition above about 21%;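 note: 0% = vehicle only and 100% = reference blocker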
# Target sequence (O43353 whole entry, looked up): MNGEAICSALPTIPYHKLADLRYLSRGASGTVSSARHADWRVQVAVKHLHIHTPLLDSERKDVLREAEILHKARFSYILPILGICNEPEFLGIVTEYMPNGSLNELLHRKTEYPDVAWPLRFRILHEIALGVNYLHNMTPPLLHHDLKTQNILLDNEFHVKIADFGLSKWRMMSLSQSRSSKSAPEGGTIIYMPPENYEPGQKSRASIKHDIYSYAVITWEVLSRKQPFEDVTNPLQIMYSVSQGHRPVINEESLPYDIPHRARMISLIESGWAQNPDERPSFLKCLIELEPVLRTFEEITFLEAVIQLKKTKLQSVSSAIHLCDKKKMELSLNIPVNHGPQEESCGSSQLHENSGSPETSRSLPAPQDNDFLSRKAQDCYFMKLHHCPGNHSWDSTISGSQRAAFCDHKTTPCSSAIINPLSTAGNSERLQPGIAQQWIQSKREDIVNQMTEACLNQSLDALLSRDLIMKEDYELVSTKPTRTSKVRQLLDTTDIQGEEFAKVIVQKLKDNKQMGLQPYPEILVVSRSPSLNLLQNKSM
# CHOP inh: blocks CHOP induction under ER stress. CHO-K1 CHOP-promoter luciferase, tunicamycin-induced, 15-18 h. inhibition, % at 10 µM. 220,000 compounds, 3.8% hits;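 active = compounds that reduced the stress-induced luciferase reporter signal by more than about 70% of percent inhibition, limit read from the data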;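 note: 0% = tunicamycin plus vehicle and 100% = wells without tunicamycin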
# * hit, by the source's call; nt = no result given.
SMILES,TLR4-MyD88 BLA,XBP1 UPR activ,TLR9-MyD88 block,UPR CHOP act,NOD2 RIPK2 PPI,CHOP inh
CCCCCCCCN1C(=O)[C@H](CC(=O)NCc2ccc(OC)c(OC)c2)C[C@@]2(C(=O)OCC)CCCC=C12,nt,nt,nt,nt,2,nt
CCOC(=O)C1CCCN(c2nc3ccccc3nc2C(C#N)C(=O)NCc2ccccc2)C1 (stereo not drawn),0,-4,-1,-1,-2,74*
Cc1cccc(CN2CCN(C3CN(Cc4cn(Cc5ccc(Cl)cc5)nn4)S(=O)(=O)C3)CC2)c1 (stereo not drawn),nt,nt,nt,nt,-1,nt
COc1ccc(Cc2c(-c3ccc(Cl)cc3)nc3c(C)cc(Br)cn23)c(C)c1,nt,nt,nt,nt,-12,nt
COc1cc(SC)ccc1C(=O)Nc1ccc(Cl)cn1,-2,-10,10,-7,-6,86*
c1ccc(Nc2cccc3c(Nc4ccccc4)cccc23)cc1,nt,0,8,3,-3,79*
CCC(C)(C)C1CCc2[nH]nc(C(=O)O)c2C1 (stereo not drawn),nt,2,-9,-1,-6,nt
Nc1cc(-c2ccc(Br)cc2)nn1S(=O)(=O)c1ccccc1,-5,11,-1,1,-6,72*
COc1ccc2cc(C3CC(c4ccco4)=NN3C(=O)CCC(=O)O)c(Cl)nc2c1 (stereo not drawn),-1,-1,10,-1,-10,-30
COc1ccc2cc3c(N)nn(C(=O)c4cccc([N+](=O)[O-])c4)c3nc2c1,5,0,-2,-1,8,77*
CCN(C(=O)c1ccc2c(Cl)c3c(nc2c1)CCC3)c1cccc(C)c1,-1,nt,nt,nt,nt,48
CCOc1c(OC(C)=O)ccc(/C=C/c2ccc3cccc(OC(C)=O)c3n2)c1[N+](=O)[O-],1,4,-4,5,2,22
Nc1nccc(-c2ccc(-n3cnc4ccccc43)cc2)n1,-4,2,1,5,-11,57
CC(C)OC(=O)C(C(=O)C(F)(F)F)c1cc(NS(=O)(=O)c2ccc3ccccc3c2)c2ccccc2c1O (stereo not drawn),2,-1,-5,3,14,92*
CC1CCN(Cc2nnnn2CCCC(=O)N(C)C2CCOC2)CC1 (stereo not drawn),nt,-5,-9,0,7,nt
COc1cc(-c2nc(-c3ccc(NC(=O)c4ccc(Br)o4)cc3)no2)cc(OC)c1OC,0,7,-6,4,-5,-2
Cc1ccc(OCC(COCc2ccccc2)NC(C)C)cc1 (stereo not drawn),nt,-2,2,1,1,nt
CCc1ccc(NC(=S)N2CCN(c3cccc(OC)c3)CC2)cc1,4,-2,-5,0,6,72*
O=C(/C=C/c1ccccc1)NC(=S)NNC(=O)c1ccco1,15,2,0,1,1,20
Cc1ccc(OCc2nc(-c3ccccc3)no2)cc1,nt,2,4,8,-3,19
COc1ccc(CNC(=O)CN(CC2CCCO2)C(=O)CNS(=O)(=O)c2ccc(F)cc2)cc1 (stereo not drawn),5,nt,4,nt,-1,6
CCOC(=O)Cc1ccc(NCc2ccc(Cl)cc2)cc1,-5,1,5,0,6,78*
CCNC(=O)[C@H]1O[C@@H](n2cnc3c(N)nc(NCCc4ccc(CCC(=O)O)cc4)nc32)C(O)[C@H]1O (stereo partly drawn),nt,nt,nt,nt,nt,-16
COc1ccc(Nc2oc(-c3ccc(Cl)cc3)nc2C#N)cc1,6,4,-5,3,6,85*
COc1ccc(CC(=O)Nc2ccc(-c3nnc(-c4ccccc4)o3)cc2)cc1OC,-5,3,-9,2,-5,74*
SMILES,TLR4-MyD88 BLA,XBP1 UPR activ,TLR9-MyD88 block,UPR CHOP act,NOD2 RIPK2 PPI,CHOP inh
C=CC(N)CCC(=O)O (stereo not drawn),nt,nt,nt,nt,nt,91*
Cc1ccccc1N=C(NOCc1ccc(Cl)cc1Cl)c1nonc1N,-13,0,3,0,-11,85*
O=C(/C(N=Nc1cccc([N+](=O)[O-])c1)=C(/O)c1ccc(Br)cc1)C(F)(F)F,nt,10,nt,19,3,70*
O=C(Nc1nnc(-c2ccc(Br)cc2)o1)c1cccc(N2C(=O)CCC2=O)c1,nt,-2,3,0,0,nt
CS(=O)(=O)c1ccc(Cl)c(NC(=O)C2CCN(S(=O)(=O)c3cccs3)CC2)c1,nt,-3,-1,1,-4,nt
COc1cnc(-c2ccccc2)nc1Oc1cccc(C)c1C,3,-2,-16,-2,5,78*
CCN1CCN(Cc2ccc(NC(=O)c3cc(NC(=O)c4ccc5n[nH]nc5c4)cc(OC)c3)cc2C(F)(F)F)CC1,nt,0,-8,0,-1,-2
COc1ccc(S(=O)(=O)N(CCc2ccccc2)CC(=O)N/N=C/c2ccc3c(c2)OCO3)cc1,4,0,-2,1,3,33
Nc1nc(-c2ccccc2)c(N=Nc2cccc3ccccc23)s1,-2,0,-5,-1,-15,30
Cc1ccc(-n2nc(C)c3c(C)c(CCC(=O)NCc4ccco4)c(C)nc32)cc1,nt,-3,9,-1,-8,70*
N=C1S/C(=C\c2cccc3ccccc23)C(=O)N1c1ccc(F)cc1,12,4,4,2,3,99*
O=C(NCC[C@H]1CC[C@@H](NC(=O)C2CCOCC2)[C@@H](CO)O1)Nc1ccc(Cl)cc1,nt,nt,nt,nt,-4,nt
COc1cc2c(cc1OC)C(c1ccc(-c3ccc(Cl)c(Cl)c3)o1)=NCC2,7,5,5,1,5,80*
Cc1ccc(-c2noc(CN3CCCCC3)n2)cc1,-16,1,-1,6,1,7
O=S(=O)(N/N=C\c1cn(-c2ccccc2)nc1-c1ccccc1)c1ccccc1,-1,2,-10,3,3,96*
OC(CNCCC1C=Nc2ccccc21)Cn1c2ccc(Cl)cc2c2cc(Cl)ccc21 (stereo not drawn),-2,nt,-3,nt,11,109*
CCCc1cc(=O)oc2c(C)c(OCC(=O)Nc3cccnc3)ccc12,nt,-1,-8,1,-4,nt
O=C(CCN1C(=O)/C(=C/c2ccc(Cl)cc2)SC1=S)Nc1cccnc1,nt,-1,4,0,-1,nt
Cc1nc2ccccc2c(=O)n1-c1cccc(NC(=O)c2cccs2)c1,nt,-2,-8,-1,-2,nt
O=C(CN1C(=O)/C(=C/c2ccccc2F)Oc2ccccc21)N1CCN(c2ccccn2)CC1,-10,3,-6,4,-3,86*
NC(=O)N/N=C/c1cn(-c2ccccc2)nc1-c1ccccc1,12,3,-6,5,-12,-23
Cc1ccc(-c2cc(-c3ccccc3[N+](=O)[O-])[nH]n2)c(O)c1,-8,5,-2,4,8,94*
CCOc1ccc(-c2c(=O)n(OCc3ccc([N+](=O)[O-])cc3)c3ccccc3[n+]2[O-])cc1,-1,36*,nt,18,nt,61
CC(CCN1C(N(C)C)=NC[C@@H]1C)c1ccccc1 (stereo partly drawn),nt,-1,1,0,-15,nt
